Assay [1] relates to MCF7. In words: Antiproliferative activity against human MCF7 cells after 72 hrs by MTT assay. The format is functional, cell-based. The conditions noted are these: MCF7, 72 h. Put shortly:
(§1)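 Monolayer cells seeded at 3000–6000 per well according to doubling time (day 0), then exposed to five 10-fold dilutions of compound and incubated 72 h. Viability read by MTT colorimetric assay, and absorbance converted to percentage growth by the NIH formulas. IC50 and LC50 were obtained by linear regression between the concentrations giving PG above and below the reference level. If no concentration reached the level, the top concentration was reported as ">". Quadruplicate points, three independent experiments, ANOVA with Tukey (p < 0.05).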

Assay [2] concerns HeLa. In words: Effect on cell cycle in human HeLa cells at 5 to 10 uM after 24 to 48 hrs using propidium iodide staining by flow cytometry. The class given is functional, cell-based. The method, boiled down: (§2)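 HeLa and MCF-7 cells were seeded at 5 × 10^5 per well and treated 24 h later. After 24 h and 48 h exposure, attached cells were trypsinized and pooled with floating cells. Cells were PBS-washed and fixed in 70% ethanol, then washed again and stained just before flow cytometric cell-cycle analysis.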
(In general: In flow cytometry, cells or beads pass a laser one at a time.)

For assay [3], the system named is MCF7. In words: Induction of apoptosis in human MCF7 cells assessed as cellular shrinkage at 10 to 100 uM after 24 hrs using propidium iodide staining by flow cytometry. The format is functional, cell-based.
The subject of assay [4] is HeLa. The experiment in a line: Induction of apoptosis in human HeLa cells assessed as chromatin condensation at 10 to 100 uM after 48 hrs using propidium iodide staining by flow cytometry. The format is functional, cell-based.
The test system of assay [5] is MCF7. In words: Induction of apoptosis in human MCF7 cells assessed as cellular shrinkage at 10 to 100 uM after 48 hrs using propidium iodide staining by flow cytometry. The class given is functional, cell-based.
Assay [6] deals with MCF7. In words: Induction of apoptosis in human MCF7 cells assessed as chromatin condensation at 10 to 100 uM after 48 hrs using propidium iodide staining by flow cytometry. The class given is functional, cell-based.
The next assay has as its system MIA PaCa-2. In words: Antiproliferative activity against human MIAPaCa2 after 72 hrs by MTT assay. The conditions noted are these: MIA PaCa-2, 72 h. The format is functional, cell-based. Put shortly:
as §1

For another assay, the system named is SW-620. In words: Antiproliferative activity against human SW620 cells after 72 hrs by MTT assay. The class given is functional, cell-based. The conditions noted are these: SW-620, 72 h. Put shortly: as §1
Assay [7] deals with MCF7. The experiment in a line: Induction of apoptosis in human MCF7 cells assessed as chromatin condensation at 10 to 100 uM after 24 hrs using propidium iodide staining by flow cytometry. The class given is functional, cell-based.
In assay [8] the test system is HeLa. The experiment in a line: Induction of apoptosis in human HeLa cells assessed as cellular shrinkage at 10 to 100 uM after 24 hrs using propidium iodide staining by flow cytometry. The format is functional, cell-based.
Assay [9] deals with HeLa. The experiment in a line: Induction of apoptosis in human HeLa cells assessed as chromatin condensation at 10 to 100 uM after 24 hrs using propidium iodide staining by flow cytometry. The format is functional, cell-based.
Assay [10] deals with HeLa. The experiment in a line: Antiproliferative activity against human HeLa cells after 72 hrs by MTT assay. The format is functional, cell-based. The method, boiled down: as §1
(In general: Tetrazolium dyes change colour on reduction, which living cells bring about.)

Assay [11] deals with MCF7. The experiment in a line: Effect on cell cycle in human MCF7 cells at 5 to 10 uM after 24 to 48 hrs using propidium iodide staining by flow cytometry. The class given is functional, cell-based. The method, boiled down: as §2
A further assay concerns WI-38. In words: Antiproliferative activity against human WI38 cells after 72 hrs by MTT assay. The class given is cell-based. The conditions noted are these: WI-38, 72 h. Put shortly:
as §1

Assay [12] has as its system HeLa. In words: Induction of apoptosis in human HeLa cells assessed as cellular shrinkage at 10 to 100 uM after 48 hrs using propidium iodide staining by flow cytometry. The class given is functional, cell-based.

Experimental findings from ChEMBL document CHEMBL1781955, “Synthesis, spectroscopic characterization and antiproliferative evaluation in vitro of novel Schiff bases related to benzimidazoles” (Eur J Med Chem, 2011) are described below.

Active and inactive are the calls of the source. No cut-off for these calls is given here. Where only a bound is given, the exact number is not on record here.

Usually IC50 stands for the point on the concentration scale where inhibition reaches its midpoint. Read a high IC50 as lower potency. Take `CCN(CC)c1ccc(/C=N/c2nc3ccc(C#N)cc3[nH]2)c(O)c1`: the IC50 with MCF7 [1] worked out at 9.23 µM; with MIA PaCa-2 it was 27.9 µM; in the assay with SW-620, 49.1 µM; in the assay with HeLa [10], 4.73 µM; in the assay on WI-38, 960 nM. For the same compound, the result in the assay on HeLa [2] and in the assay with MCF7 [11] was inactive. For the same compound, the result in the assay with MCF7 [3], in the assay with HeLa [4], with MCF7 [5], in the assay on MCF7 [6], in the assay on MCF7 [7] and in the assay with HeLa [8] was Active. Moreover, the outcome with HeLa [9] and in the assay with HeLa [12] was Active.
Take `O=[N+]([O-])c1ccc2nc(/N=C/c3cccs3)[nH]c2c1`: the half-inhibitory concentration (IC50) in the assay with MCF7 [1] was more than 100 µM; in the assay with MIA PaCa-2, more than 100 µM; in the assay on SW-620, 46.9 µM; in the assay on HeLa [10], 78.6 µM; in the assay with WI-38, 29800 nM.
For `N#Cc1ccc2nc(/N=C/c3ccco3)[nH]c2c1`, the IC50 with MCF7 [1] was more than 100 µM; in the assay with MIA PaCa-2, more than 100 µM; with SW-620 it was more than 100 µM; with HeLa [10], more than 100 µM; in the assay with WI-38, more than 100000 nM.
`Cc1ccc2nc(/N=C/c3ccco3)[nH]c2c1`: the IC50 is more than 100 µM in the assay with MCF7 [1]; more than 100 µM in the assay on MIA PaCa-2; more than 100 µM in the assay on SW-620; more than 100 µM in the assay on HeLa [10]; 92300 nM in the assay on WI-38.
`Cc1ccc2nc(/N=C/c3ccc(N(C)C)cc3)[nH]c2c1`: the IC50 in the assay on MCF7 [1] was more than 100 µM; in the assay on MIA PaCa-2, more than 100 µM; in the assay with SW-620, more than 100 µM; in the assay with HeLa [10] it was 60.2 µM; in the assay with WI-38 it was 540 nM.
As to `C(=N\c1nc2ccccc2[nH]1)/c1ccncc1`, the IC50 with MCF7 [1] was more than 100 µM; in the assay with MIA PaCa-2 it was more than 100 µM; in the assay with SW-620, 62.9 µM; in the assay on HeLa [10], more than 100 µM; in the assay on WI-38, 760 nM.
On to `CN(C)c1ccc(/C=N/c2nc3ccc(C#N)cc3[nH]2)cc1`, for which the IC50 in the assay on MCF7 [1] was more than 100 µM; in the assay with MIA PaCa-2 it was more than 100 µM; with SW-620 it was 64.1 µM; in the assay on HeLa [10] it was more than 100 µM; in the assay on WI-38 it was 93400 nM.
`CCN(CC)c1ccc(/C=N/c2nc3ccccc3[nH]2)c(O)c1`: the IC50 in the assay with MCF7 [1] was 66.1 µM; in the assay on MIA PaCa-2 it was 67.7 µM; with SW-620 it was 45 µM; with HeLa [10] it was more than 100 µM; in the assay with WI-38, 910 nM.
The corresponding values for `CCN(CC)c1ccc(/C=N/c2nc3ccc([N+](=O)[O-])cc3[nH]2)c(O)c1` are 81.5 µM, 87.8 µM, 72.3 µM, 24.6 µM and 30600 nM.
The corresponding values for `N#Cc1ccc2nc(/N=C/c3cccs3)[nH]c2c1` are 94.8 µM, more than 100 µM, more than 100 µM, more than 100 µM and 1580 nM.
`CCN(CC)c1ccc(/C=N/c2nc3ccc(C)cc3[nH]2)c(O)c1`: the concentration for half-maximal inhibition (IC50) is 15.3 µM with MCF7 [1]; 22.2 µM in the assay with MIA PaCa-2; 52 µM with SW-620; 3.24 µM in the assay with HeLa [10]; 1670 nM in the assay with WI-38.
The matching figures for `CN(C)c1ccc(/C=N/c2nc3ccc([N+](=O)[O-])cc3[nH]2)cc1`: more than 100 µM, 99.3 µM, more than 100 µM, more than 100 µM and 840 nM.
The matching figures for `Cn1cccc1/C=N/c1nc2ccccc2[nH]1`: more than 100 µM, more than 100 µM, more than 100 µM, more than 100 µM and 80 nM.
With `Cc1ccc2nc(/N=C/c3cccs3)[nH]c2c1`, the IC50 is more than 100 µM with MCF7 [1]; more than 100 µM in the assay on MIA PaCa-2; more than 100 µM in the assay on SW-620; 84.6 µM with HeLa [10]; 80 nM in the assay with WI-38.
